# Results: ChEMBL document CHEMBL1131463, “Identification and initial structure-activity relationships of (R)-5-(2-azetidinylmethoxy)-2-chloropyridine (ABT-594), a potent, orally active, non-opiate analgesic agent acting via neuronal nicotinic acetylcholine receptors” (J Med Chem, 1998)
# pEC50, pKi: −log10 of the molar value. Activity calls are given as the source filed them.
# Columns and labels:
# [1] = biological target: T1, Neuronal acetylcholine receptor subunit alpha-3 (Homo sapiens, UniProt P32297); assay: Functional activation of human sympathetic ganglionic type nAChRs in IMR-32 cells containing alpha-3 subtype; format: cell-based
# T1 sequence (P32297 whole entry): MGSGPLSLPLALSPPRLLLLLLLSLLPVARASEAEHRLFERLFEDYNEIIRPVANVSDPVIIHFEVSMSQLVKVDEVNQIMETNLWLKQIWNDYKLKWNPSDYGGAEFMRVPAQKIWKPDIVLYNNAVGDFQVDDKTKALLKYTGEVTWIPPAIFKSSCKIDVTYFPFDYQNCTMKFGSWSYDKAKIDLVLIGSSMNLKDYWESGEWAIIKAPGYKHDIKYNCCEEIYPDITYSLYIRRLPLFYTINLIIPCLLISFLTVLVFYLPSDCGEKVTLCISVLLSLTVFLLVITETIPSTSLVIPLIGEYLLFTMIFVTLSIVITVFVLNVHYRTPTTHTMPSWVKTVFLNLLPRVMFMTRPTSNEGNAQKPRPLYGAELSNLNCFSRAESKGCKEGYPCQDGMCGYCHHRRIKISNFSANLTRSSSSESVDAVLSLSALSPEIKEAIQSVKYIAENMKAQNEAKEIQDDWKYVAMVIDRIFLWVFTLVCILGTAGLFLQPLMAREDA
# Outline: (§1)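 86Rb+ efflux measured in the human neuroblastoma line IMR-32 (ganglionic-like, α3-containing nAChRs). Intrinsic activity is the maximum response as percent of the response to 100 μM (S)-nicotine. Values are means ± SEM, n ≥ 3.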
# [2] = biological target: T2, Neuronal acetylcholine receptor subunit alpha-7 (Homo sapiens, UniProt P36544); assay: Compound was evaluated for its ability to displace [125I]alpha-bungarotoxin (alpha-BgT) from K28 cells expressing human Nicotinic acetylcholine receptor alpha7; format: cell-based
# T2 sequence (P36544 whole entry): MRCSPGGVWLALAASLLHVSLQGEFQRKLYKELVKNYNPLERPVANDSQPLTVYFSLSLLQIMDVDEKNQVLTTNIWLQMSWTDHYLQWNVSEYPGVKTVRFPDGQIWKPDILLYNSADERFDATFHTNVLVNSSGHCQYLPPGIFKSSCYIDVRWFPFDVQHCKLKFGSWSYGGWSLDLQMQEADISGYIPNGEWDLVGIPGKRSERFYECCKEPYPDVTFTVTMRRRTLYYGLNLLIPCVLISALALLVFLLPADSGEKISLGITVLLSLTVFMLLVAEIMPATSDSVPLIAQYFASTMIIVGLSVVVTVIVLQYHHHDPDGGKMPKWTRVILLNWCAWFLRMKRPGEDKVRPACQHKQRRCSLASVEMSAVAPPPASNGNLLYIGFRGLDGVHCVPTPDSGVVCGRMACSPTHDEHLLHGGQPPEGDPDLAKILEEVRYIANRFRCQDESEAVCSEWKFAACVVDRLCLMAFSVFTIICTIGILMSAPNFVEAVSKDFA
# Outline: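 Displacement of [125I]-α-bungarotoxin from K28 cells expressing human α7 homomers. Ki values are means ± SEM, n ≥ 3.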
# [3] = biological target: T2, Neuronal acetylcholine receptor subunit alpha-7; assay: Compound was evaluated for functional activation from channel currents at human Nicotinic acetylcholine receptor alpha-7 expressed in oocytes.; format: cell-based, Oocyte
# [4] = biological target: T1, Neuronal acetylcholine receptor subunit alpha-3; assay: Intrinsic activity against human sympathetic ganglionic type nAChRs in IMR-32 cells containing alpha-3 subtype; format: functional, cell-based; outline: as §1
# [5] = biological target: Acetylcholine receptor subunit alpha (Torpedo californica, UniProt P02710); assay: Compound was evaluated for its ability to displace [125 I]alpha-bungarotoxin (alpha-BgT) from torpedo alpha1-beta1-[…] electroplax
# Acetylcholine receptor subunit alpha, sequence (P02710 whole entry): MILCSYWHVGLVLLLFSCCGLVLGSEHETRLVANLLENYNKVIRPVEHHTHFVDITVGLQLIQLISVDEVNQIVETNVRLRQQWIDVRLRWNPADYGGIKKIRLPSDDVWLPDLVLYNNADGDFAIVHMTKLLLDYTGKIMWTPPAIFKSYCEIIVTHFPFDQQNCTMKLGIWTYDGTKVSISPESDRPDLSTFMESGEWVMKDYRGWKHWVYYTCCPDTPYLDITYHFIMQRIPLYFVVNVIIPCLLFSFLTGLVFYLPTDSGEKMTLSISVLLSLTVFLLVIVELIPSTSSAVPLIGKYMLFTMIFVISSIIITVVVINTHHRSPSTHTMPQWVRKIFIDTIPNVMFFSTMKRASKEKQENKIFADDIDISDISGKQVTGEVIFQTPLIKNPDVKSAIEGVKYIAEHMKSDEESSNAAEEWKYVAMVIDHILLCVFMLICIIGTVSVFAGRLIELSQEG
# Outline: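 Displacement of [125I]-α-bungarotoxin from Torpedo electroplax membranes (α1β1γδ). Ki values are means ± SEM, n ≥ 3.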
# Mus musculus [6] = species on record: Mus musculus; assay: Compound was evaluated for the analgesic activity by mouse hotplate assay at the doses of 0.62 and 6.2; No significant effect observed at the doses tested; format: functional, organism-based
# [7] = biological target: Neuronal acetylcholine receptor; assay: Compound was evaluated for its ability to displace [3H]-cytisine binding from high-affinity Nicotinic acetylcholine receptor in rat brain (principally the alpha4-beta2 nAChR subtype); format: tissue-based
# Outline: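 Displacement of [3H]cytisine from rat whole-brain membranes, principally α4β2 sites.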
# [8] = Compound was evaluated for functional activation to [86Rb+] efflux From human medulloblastoma cell line TE671 expressing recombinant alpha-1-beta-1-gamma delta receptors.; conditions: TE-671
# Outline: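 86Rb+ efflux measured from the human medulloblastoma line TE671. Intrinsic activity is given as percent of the maximal response to 1 mM (S)-nicotine. Values are means ± SEM, n ≥ 3.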
# Mus musculus [9] = species on record: Mus musculus; assay: Minimum peroral effective dose for analgesic activity was determined by mouse hot plate assay; format: functional
# Outline: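 Mouse hot plate at 55 °C with 8 mice per dose. Drug in 0.9% saline was given po, 10 mL/kg, 30 min before testing, over a range of 0.19–6.2 μmol/kg. MED is the lowest dose that increases latency to the tenth jump versus saline, with a 180 s cutoff.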
# [10] = biological target: Neuronal acetylcholine receptor; alpha4/beta2 (Homo sapiens, UniProt P17787+P43681); assay: Compound was evaluated for its ability to displace [3H]cytisine from K177 cells expressing human Nicotinic acetylcholine receptor alpha4-beta2; format: cell-based
# Neuronal acetylcholine receptor; alpha4/beta2, sequence (P17787 whole entry): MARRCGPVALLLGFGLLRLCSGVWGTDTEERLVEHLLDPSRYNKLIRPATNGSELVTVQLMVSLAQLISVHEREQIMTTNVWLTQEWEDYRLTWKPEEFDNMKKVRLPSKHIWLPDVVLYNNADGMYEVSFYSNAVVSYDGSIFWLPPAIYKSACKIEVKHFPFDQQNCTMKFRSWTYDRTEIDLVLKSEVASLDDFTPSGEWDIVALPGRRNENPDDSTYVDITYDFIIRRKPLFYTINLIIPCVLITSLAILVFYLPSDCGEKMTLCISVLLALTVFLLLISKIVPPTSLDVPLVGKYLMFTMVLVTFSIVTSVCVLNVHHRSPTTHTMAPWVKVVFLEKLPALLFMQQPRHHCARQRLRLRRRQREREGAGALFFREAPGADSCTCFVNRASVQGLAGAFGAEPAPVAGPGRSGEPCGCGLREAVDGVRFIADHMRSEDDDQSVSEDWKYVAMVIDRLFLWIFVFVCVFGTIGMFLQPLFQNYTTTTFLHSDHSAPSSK
# Neuronal acetylcholine receptor; alpha4/beta2, sequence (P43681 whole entry): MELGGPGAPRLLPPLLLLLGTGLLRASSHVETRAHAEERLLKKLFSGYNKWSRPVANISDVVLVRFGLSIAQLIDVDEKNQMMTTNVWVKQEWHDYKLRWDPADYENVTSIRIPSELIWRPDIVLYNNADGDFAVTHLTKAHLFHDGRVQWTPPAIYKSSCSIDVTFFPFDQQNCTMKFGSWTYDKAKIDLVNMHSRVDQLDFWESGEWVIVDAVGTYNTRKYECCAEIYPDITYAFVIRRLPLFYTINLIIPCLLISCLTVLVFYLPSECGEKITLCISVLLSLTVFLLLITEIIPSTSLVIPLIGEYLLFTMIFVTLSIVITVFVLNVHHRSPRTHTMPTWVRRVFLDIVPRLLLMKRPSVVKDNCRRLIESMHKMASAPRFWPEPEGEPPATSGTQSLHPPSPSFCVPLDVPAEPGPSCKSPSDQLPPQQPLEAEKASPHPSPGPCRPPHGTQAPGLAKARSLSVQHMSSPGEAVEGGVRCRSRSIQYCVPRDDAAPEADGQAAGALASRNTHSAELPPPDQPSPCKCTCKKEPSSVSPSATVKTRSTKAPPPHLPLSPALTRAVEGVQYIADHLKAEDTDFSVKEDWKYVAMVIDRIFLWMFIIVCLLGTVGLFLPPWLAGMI
# Outline: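 Displacement of [3H]cytisine from K177 cells expressing human α4β2 nAChRs. Ki values are means ± SEM, n ≥ 3.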
# Canis familiaris [11] = assay: Compound was evaluated for increase in diastolic blood pressure (BP) in dog at 10 nM/Kg when administered intravenously; format: functional, Canis lupus familiaris, Artery
# Outline: (§2)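 Male beagle dogs under pentobarbital anesthesia (35 mg/kg iv, then 5 mg/kg/h iv infusion), ventilated with room air. Blood pressure was recorded by a micromanometer catheter passed via the carotid artery into the left ventricle.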
# Mus musculus [12] = assay: Minimum intraperitoneal effective dose for abdominal constriction in mouse; format: functional, Abdomen
# Outline: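 Mice, 10 per dose group, received compound ip in 0.9% saline, 10 mL/kg, 30 min before ip phenyl-p-quinone (68 μmol/kg in 5% EtOH). Writhing was scored over a 10-min window starting 5 min after the irritant. The read-out was the reduction in the number of responders versus the saline group.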
# K177 cell line = assay: Compound was evaluated for functional activation to [86Rb+] efflux from human K177 cells expressing recombinant alpha4-beta2 receptors.; format: cell-based
# Outline: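 86Rb+ efflux measured from K177 cells expressing recombinant human α4β2 receptors. Intrinsic activity is given as percent of the maximal response to 100 μM (S)-nicotine. Values are means ± SEM, n ≥ 3.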
# Canis familiaris [13] = assay: Compound was evaluated for increase in heart rate (HR) in dog at 10 nM/Kg when administered intravenously; format: functional, Canis lupus familiaris; outline: as §2
# Mus musculus [14] = species on record: Mus musculus; assay: Compound was evaluated for the analgesic activity by mouse hotplate assay at the doses of 0.062 and 0.62; format: functional
# Mus musculus [15] = species on record: Mus musculus; assay: Compound was evaluated for the analgesic activity by mouse hotplate assay at the dose 0.1; No significant effect observed at the doses tested; format: functional, organism-based
structure (smiles),measurement,setting,value
c1cncc(OC[C@H]2CCN2)c1,pEC50,[1],5.96
same,pKi,[2],5.89
same,pEC50,[3],4.44
same,IA,[4],116%
same,pKi,[5],6.42
same,MED,Mus musculus [6],inactive
Clc1ccc(OC[C@@H]2CCCN2)cn1,pEC50,[1],5.92
same,IA,[4],104%
same,pKi,[7],9.35
same,MED,Mus musculus [6],inactive
CN1CC[C@H]1COc1ccc(Cl)nc1,pEC50,[1],4.54
same,IA,[4],43%
same,pKi,[7],8.80
same,MED,Mus musculus [6],inactive
"Clc1ccc(OCC2CCN2)cn1 (single isomer, unassigned) [TEBANICLINE]",pEC50,[1],6.70
same,pKi,[2],5.69
same,pEC50,[8],4.44
same,MED,Mus musculus [9],6.2 µM/kg
same,pEC50,[3],4.25
same,pKi,[10],10.26
same,BP,Canis familiaris [11],23.2 mmHg
same,MED,Mus musculus [12],0.19 µM/kg
same,pEC50,K177 cell line; k177,6.57
same,IA,[4],116%
same,HR,Canis familiaris [13],7.8 beats min-1
same,pKi,[5],5.00
same,pKi,[7],10.40
same,MED,Mus musculus [14],0.62 µM/kg
Clc1ccc(OC[C@H]2CCCN2)cn1,pEC50,[1],6.30
same,IA,[4],110%
same,pKi,[7],10.05
same,MED,Mus musculus [6],inactive
Clc1ccc(C2CC3CCC2N3)cn1 (racemic),IA,[4],156%
same,MED,Mus musculus [15],inactive
c1cncc(OC[C@@H]2CCN2)c1,pEC50,[1],6.15
same,pKi,[10],10.40
same,pEC50,"K177 cell line; Homo sapiens, K177",6.15
same,IA,[4],113%
same,pKi,[5],6.50
same,MED,Mus musculus [6],inactive
